{"source": "ChEMBL document CHEMBL3758168", "about": "“Hybrid triazoles: Design and synthesis as potential dual inhibitor of growth and efflux inhibition in tuberculosis” (Eur J Med Chem, 2016)", "key": {"[1]": {"assay": "Cytotoxicity against human MDM assessed as cell viability after 3 days by Alamar blue dye-based fluorocytometric analysis relative to control", "settings": "72 h"}, "[2]": {"system": "Mycobacterium tuberculosis", "assay": "Antibacterial activity against Mycobacterium tuberculosis H37Rv ATCC 27294T assessed as isoniazid MIC at 8 ug/ml after 7 days by microdilution checkerboard assay", "assay_type": "functional", "settings": "168 h", "summary_of_the_method": "(§1)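 Two-dimensional checkerboard in H37Rv at 10^5 CFU/ml in MB7H9/OADC. Partner drug (amikacin, EtBr, isoniazid, ofloxacin or rifampin) two-fold serially diluted across columns 3-11. Test compound two-fold serially diluted down rows 2-6. Plates incubated 7 days at 37 °C, then MTT added overnight. […] Run in triplicate.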"}, "[3]": {"system": "Mycobacterium tuberculosis", "assay": "Antibacterial activity against Mycobacterium tuberculosis H37Rv ATCC 27294T assessed as rifampin MIC at 64 ug/ml after 7 days by microdilution checkerboard assay", "assay_type": "functional", "settings": "168 h", "summary_of_the_method": "(§2)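 M. tuberculosis H37Rv grown in MB7H9 + 10% OADC at 37 °C to OD600 0.8; plates inoculated at 10^5 CFU/ml. Rifampicin two-fold serially diluted across columns, test compound two-fold diluted down rows (two-dimensional checkerboard). Sealed, 37 °C for seven days, then MTT added and incubated overnight. MIC read as no colour change. Triplicate.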"}, "[4]": {"system": "Mycobacterium tuberculosis", "assay": "Modulation factor, ratio of ethidium bromide MIC to compound MIC for Mycobacterium tuberculosis H37Rv ATCC 27294T at 128 ug/ml in presence of ethidium bromide", "assay_type": "functional"}, "[5]": {"system": "Mycobacterium tuberculosis", "assay": "Antibacterial activity against Mycobacterium tuberculosis H37Rv ATCC 27294T assessed as ethidium bromide MIC at 8 ug/ml after 7 days by microdilution checkerboard assay", "assay_type": "functional", "settings": "168 h", "summary_of_the_method": "as §1"}, "[6]": {"system": "Mycobacterium tuberculosis", "assay": "Antibacterial activity against Mycobacterium tuberculosis H37Rv ATCC 27294T assessed as rifampin MIC at 4 ug/ml after 7 days by microdilution checkerboard assay", "assay_type": "functional", "settings": "168 h", "summary_of_the_method": "as §2"}, "[7]": {"system": "Mycobacterium tuberculosis", "assay": "Modulation factor, ratio of amikacin MIC to compound MIC for Mycobacterium tuberculosis H37Rv ATCC 27294T at 128 ug/ml in presence of amikacin", "assay_type": "functional"}, "[8]": {"system": "Mycobacterium tuberculosis", "assay": "Modulation factor, ratio of refampin MIC to compound MIC for Mycobacterium tuberculosis H37Rv ATCC 27294T at 64 ug/ml in presence of refampin", "assay_type": "functional"}, "[9]": {"system": "Mycobacterium tuberculosis", "assay": "Antibacterial activity against Mycobacterium tuberculosis H37Rv ATCC 27294T assessed as ethidium bromide MIC at 16 ug/ml after 7 days by microdilution checkerboard assay", "assay_type": "functional", "settings": "168 h", "summary_of_the_method": "as §1"}, "[10]": {"system": "Mycobacterium tuberculosis", "assay": "Antibacterial activity against Mycobacterium tuberculosis H37Rv ATCC 27294T assessed as amikacin MIC at 32 ug/ml after 7 days by microdilution checkerboard assay", "assay_type": "functional", "settings": "168 h", "summary_of_the_method": "as §1"}, "[11]": {"system": "Mycobacterium tuberculosis", "assay": "Antibacterial activity against Mycobacterium tuberculosis H37Rv ATCC 27294T assessed as amikacin MIC at 16 ug/ml after 7 days by microdilution checkerboard assay", "assay_type": "functional", "settings": "168 h", "summary_of_the_method": "as §1"}, "[12]": {"system": "Mycobacterium tuberculosis", "assay": "Antibacterial activity against Mycobacterium tuberculosis H37Rv ATCC 27294T assessed as isoniazid MIC at 32 ug/ml after 7 days by microdilution checkerboard assay", "assay_type": "functional", "settings": "168 h", "summary_of_the_method": "as §1"}, "[13]": {"system": "Mycobacterium tuberculosis", "assay": "Anti-tubercular activity against Mycobacterium tuberculosis H37Rv ATCC 27294T after 7 days by mircodilution method", "assay_type": "functional", "settings": "168 h", "summary_of_the_method": "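H37Rv grown static in MB7H9 + 10% OADC at 37 °C to OD600 0.8, then diluted to about 10^5 cells/ml. Mixed 1:1 with two-fold serial dilutions in MB7H9/OADC and incubated 7 days at 37 °C. MTT added to final 2.5% and plates incubated overnight. MIC is the lowest concentration with no colour change. Run in triplicate.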"}}, "data": [{"smiles": "CCCSc1nnc(COc2ccccc2C2=NOC(c3ccc(Cl)cc3Cl)C2)n1NC(=O)CCl", "note": "(stereo not drawn)", "values": [{"measurement": "IC50", "setting": "[1]", "value": 28.7, "unit": "µg/mL"}, {"measurement": "MIC", "setting": "[2]", "value": 0.1, "unit": "µg/mL"}, {"measurement": "MIC", "setting": "[3]", "value": 0.25, "unit": "µg/mL"}, {"measurement": "Ratio", "setting": "[4]", "value": 32}, {"measurement": "MIC", "setting": "[5]", "value": 12.5, "unit": "µg/mL"}, {"measurement": "MIC", "setting": "[6]", "value": 0.5, "unit": "µg/mL"}, {"measurement": "Ratio", "setting": "[7]", "value": 16}, {"measurement": "Ratio", "setting": "[8]", "value": 4}, {"measurement": "MIC", "setting": "[9]", "value": 12.5, "unit": "µg/mL"}, {"measurement": "MIC", "setting": "[10]", "value": 1, "unit": "µg/mL"}, {"measurement": "MIC", "setting": "[11]", "value": 1, "unit": "µg/mL"}, {"measurement": "MIC", "setting": "[12]", "value": 0.1, "unit": "µg/mL"}, {"measurement": "MIC", "setting": "[13]", "value": 64, "unit": "µg/mL"}]}]}
